Measured values from ChEMBL document CHEMBL3867438, “Cytotoxic Tirucallane and Apotirucallane Triterpenoids from the Stems of Picrasma quassioides” (J Nat Prod, 2016).
Calls of active or inactive are those of the source. The calls are words filed in the database; no cut-off is given here.

Assays:
MKN-28 [1] = assay: Induction of apoptosis in human MKN28 cells assessed as late apoptotic cells at 6 uM after 48 hrs by annexin V-FITC/PI staining based flow cytometry (reference value: 0%); format: functional
Procedure, shortened: (§1)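 MKN-28 cells (3 × 10^5/well) treated at 2, 6 and 8 μM for 48 h. Stained with annexin V-FITC and PI using a kit per the maker's protocol, then analysed by flow cytometry. Apoptotic populations quantified, early and late apoptosis counted separately. Data given as mean with SD; one-way ANOVA with Tukey's post hoc test.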

[2] = Cytotoxicity against human A549 cells assessed as inhibition of cell proliferation after 48 hrs by MTT assay; format: functional, cell-based; conditions: A549, 48 h
Procedure, shortened: (§2)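 Cells grown in DMEM with 10% FBS, 100 U/mL penicillin, 100 μg/mL streptomycin, 37 °C, 5% CO2. Seeded 5 × 10^3 cells/well, 12 h, then exposed to compounds for 48 h. MTT (5 mg/mL stock) added for 4 h at 37 °C, formazan dissolved in DMSO, absorbance read at 570 nm. IC50 relative to untreated control. Triplicate, repeated twice; cis-platinum as positive control.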

MKN-28 [3] = assay: Induction of apoptosis in human MKN28 cells assessed as late apoptotic cells at 8 uM after 48 hrs by annexin V-FITC/PI staining based flow cytometry (reference value: 0%); format: functional; procedure, shortened: as §1
MKN-28 [4] = assay: Induction of mitochondrial apoptosis in human MKN28 cells assessed as increase in bax expression level at 2 to 8 uM after 48 hrs by Western blot analysis; format: functional, cell-based
Procedure, shortened: (§3)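 MKN-28 cells (1 × 10^6/dish) cultured with compound at 2, 6 and 8 μM for 48 h. Cells lysed for 30 min on ice in RIPA buffer with DTT, PMSF and phosphatase inhibitor, then spun at 14000g, 4 °C, 15 min. Protein measured by BCA. Blots probed for Bcl-2, Bax, Bad, cleaved and pro-caspase-3 and -9, with β-actin as loading control.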

MKN-28 [5] = assay: Induction of mitochondrial apoptosis in human MKN28 cells assessed as increase in bad expression level at 2 to 8 uM after 48 hrs by Western blot analysis; format: functional, cell-based; procedure, shortened: as §3
MKN-28 [6] = assay: Induction of apoptosis in human MKN28 cells assessed as increase in early apoptotic cells after 48 hrs by annexin V-FITC/PI staining based flow cytometry; format: functional, cell-based; procedure, shortened: as §1
MKN-28 [7] = assay: Induction of apoptosis in human MKN28 cells assessed as necrotic cells at 2 uM after 48 hrs by annexin V-FITC/PI staining based flow cytometry (reference value: 0%); format: functional; procedure, shortened: as §1
MKN-28 [8] = assay: Induction of apoptosis in human MKN28 cells assessed as early apoptotic cells at 6 uM after 48 hrs by annexin V-FITC/PI staining based flow cytometry (reference value: 0.043%); format: functional; procedure, shortened: as §1
[9] = Cytotoxicity against human MCF7 cells assessed as inhibition of cell proliferation after 48 hrs by MTT assay; format: functional, cell-based; conditions: MCF7, 48 h; procedure, shortened: as §2
MKN-28 [10] = assay: Induction of apoptosis in human MKN28 cells assessed as early apoptotic cells at 2 uM after 48 hrs by annexin V-FITC/PI staining based flow cytometry (reference value: 0.043%); format: functional; procedure, shortened: as §1
MKN-28 [11] = assay: Induction of mitochondrial apoptosis in human MKN28 cells assessed as caspase 3 activation at 2 to 8 uM after 48 hrs by Western blot analysis; format: functional, cell-based; procedure, shortened: as §3
MKN-28 [12] = assay: Induction of apoptosis in human MKN28 cells assessed as viable cells at 2 uM after 48 hrs by annexin V-FITC/PI staining based flow cytometry (reference value: 100%); format: functional; conditions: MKN-28, 48 h, read-out: Activity; procedure, shortened: as §1
MKN-28 [13] = assay: Induction of apoptosis in human MKN28 cells assessed as necrotic cells at 6 uM after 48 hrs by annexin V-FITC/PI staining based flow cytometry (reference value: 0%); format: functional; procedure, shortened: as §1
MKN-28 [14] = assay: Induction of apoptosis in human MKN28 cells assessed as increase in late apoptotic cells after 48 hrs by annexin V-FITC/PI staining based flow cytometry; format: functional, cell-based; procedure, shortened: as §1
MKN-28 [15] = assay: Induction of apoptosis in human MKN28 cells assessed as late apoptotic cells at 2 uM after 48 hrs by annexin V-FITC/PI staining based flow cytometry (reference value: 0%); format: functional; procedure, shortened: as §1
[16] = Cytotoxicity against human MKN28 cells assessed as inhibition of cell proliferation after 48 hrs by MTT assay; format: functional, cell-based; conditions: MKN-28, 48 h; procedure, shortened: as §2
MKN-28 [17] = assay: Induction of mitochondrial apoptosis in human MKN28 cells assessed as decrease in bcl-2 expression level at 2 to 8 uM after 48 hrs by Western blot analysis; format: functional, cell-based; procedure, shortened: as §3
MKN-28 [18] = assay: Induction of apoptosis in human MKN28 cells assessed as necrotic cells at 8 uM after 48 hrs by annexin V-FITC/PI staining based flow cytometry (reference value: 0%); format: functional; procedure, shortened: as §1
MKN-28 [19] = assay: Induction of apoptosis in human MKN28 cells assessed as viable cells at 8 uM after 48 hrs by annexin V-FITC/PI staining based flow cytometry (reference value: 100%); format: functional; conditions: MKN-28, 48 h, read-out: Activity; procedure, shortened: as §1
MKN-28 [20] = assay: Induction of apoptosis in human MKN28 cells assessed as viable cells at 6 uM after 48 hrs by annexin V-FITC/PI staining based flow cytometry (reference value: 100%); format: functional; conditions: MKN-28, 48 h, read-out: Activity; procedure, shortened: as §1
MKN-28 [21] = assay: Induction of apoptosis in human MKN28 cells assessed as early apoptotic cells at 8 uM after 48 hrs by annexin V-FITC/PI staining based flow cytometry (reference value: 0.043%); format: functional; procedure, shortened: as §1
MKN-28 [22] = assay: Induction of mitochondrial apoptosis in human MKN28 cells assessed as caspase 9 activation at 2 to 8 uM after 48 hrs by Western blot analysis; format: functional, cell-based; procedure, shortened: as §3

Structure (SMILES): CCO[C@@H]1O[C@@H](C=C(C)C)C[C@H]1[C@@H]1CC=C2[C@]3(C)[C@H](O)C[C@H]4C(C)(C)[C@H](O)CC[C@]4(C)[C@H]3CC[C@]21C
- Activity (MKN-28 [1]): 12.6%
- IC50 [2]: 5.6 µM
- Activity (MKN-28 [3]): 21%
- Activity (MKN-28 [4]): Active
- Activity (MKN-28 [5]): Active
- Activity (MKN-28 [6]): Dose-dependent effect
- Activity (MKN-28 [7]): 0.869%
- Activity (MKN-28 [8]): 5.76%
- IC50 [9]: 9.1 µM
- Activity (MKN-28 [10]): 3.21%
- Activity (MKN-28 [11]): Active
- viability at 2 µM (MKN-28 [12]): 93.2%
- Activity (MKN-28 [13]): 2.51%
- Activity (MKN-28 [14]): Dose-dependent effect
- Activity (MKN-28 [15]): 2.69%
- IC50 [16]: 2.5 µM
- Activity (MKN-28 [17]): Active
- Activity (MKN-28 [18]): 0.685%
- viability at 8 µM (MKN-28 [19]): 66%
- viability at 6 µM (MKN-28 [20]): 78.9%
- Activity (MKN-28 [21]): 12.4%
- Activity (MKN-28 [22]): Active
